Measured values reported in the RNAGym collection of RNA variant scans (doi:10.1126/science.aae0568).
Fewer inactive variants are shown than the library holds.

B1: tRNA (parent)
chain: GUUCCGUUGGCGUAAUGGUAACGCGUCUCCCUCCUAAGGAGAAGACUGCGGGUUCGAGUCCCGUACGGAACG

Variants of: B1
Assay: yeast fitness relative to wild type (ratio to wild type); higher = fitter; tRNA-Arg(CCU), competitive growth, 37 C, YPD
In short: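 Gene amplicons from the start population and from each of six end populations were read by 100-nucleotide paired-end sequencing. Those end populations came from pooled Saccharomyces cerevisiae strains carrying tRNA-Arg(CCU) gene variants at the native locus, competed in YPD at 37°C for 24 hours. Fitness relative to wild type was worked out from changes in genotype frequencies. Genotypes needed ≥ 100 starting reads, and estimates < 0.5 were set to 0.5.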

Variant | yeast fitness
GUUCCGUUGGCGUAAUGGUAACGCGUCUCCCUCCUAAGGAGAAGACUGCGGGUUCCACUCCCGUACGGAACG | 0.563
GUUCCGGUGGCGUAAUGGUAACGCGUGUCCCUCCUAAGCAGAAGACCGGGGGUUCGGGUCCCGUACGGAACG | ≤ 0.5
GUUUCGUUGGUGUAAUGGUAACGCGGCCCCCUCCUAGGGAAAAGACUGGGGGUUCGAGUCCCGUACGGAACG | ≤ 0.5
GUUCCGUUGGCGUAAUGGUAACGCGUCUGCCUCCUAAGGAGAAGACUGCGGGUUGGAGUCCCGUACGGAGCG | ≤ 0.5
GUUCCGUUGGCGUAAUGGUAACGCGUCUCCCUGCUAAGGAGAAGCCUGCGGGUUCGAGUCGCGUACGGAACG | 0.567
GUUCAGUUGGCAUAAUGAUAACGCGUCUCCCUCCUAAGGAGAAGACUGCGGGUUCGAGUCCCGUUCGGAACG | ≤ 0.5
GUUCCGUUGGCGUAAUGGGAACGCGUCUCCCUCCUAAGAGGAAGACUGCGGGUUCGAGUCCCGUACGGAACG | 0.56
GUUCCGUUGGCGUAAUGGUAACGUGUCUCCCUCCUAAGGAGAAGACUGCGGGUUCGCGUCUCGUACGGAACG | ≤ 0.5
GUUCCGUUGGCGUAUUGGUAACGCGUCUCCCUCCUAAGGGGAAGAUUGCGGGUUCGAGUCCCGUACGGAACG | 0.697
GUUCCGUUGGCGUAAUGGUAACGCGUCUCCUUCCUAAGGAGAAGACUGCGGGUUCGAGUUCCGUACAGUACG | ≤ 0.5
GUUCCGUUGGCGUAAUGGUAACGCAUCUCCCUCCUAAGGAGAAGACUGCCGGUUCGAGUCCCGUACGGAACG | 0.929
GUACCGUUGGCGUAAUGGUAACGCGUCUCCCUCAUAAGGAGAAGACUGCGGGUUCGAGUCCCGUACGGGACG | ≤ 0.5
GUUCCGUUGGCGUCAUGGUAACGCGUUUCUCUCAUAAGGAGAAGACUGCGGGUUCGAGUCCAGUACGGAACG | ≤ 0.5
GUUCCGUUGGCGUAAUGGUAACGCGUCUCACUACUAAGGAGAAGACUGCGGGUUCGUGUCCCGUACGGAACG | ≤ 0.5
GUUUCGUUGGCAUAAUGGUAACGCGUCUCCCUCCUAAGGAGAAGACUGCGGGUUCGAGUCCCGUACGGAACG | 1.11
GUUCGGUUGGCGUAAUGGUAACGCGUCUCCCUACUAAGGAGAAGACUGCGGGUUCGAGUCCCGUUCGGAACG | ≤ 0.5
GUUCCGUUGGCAUAAUGGUAACGCGUCUCCCUCCAAAGGAGAAGACUGCGGGUUCGAAUCCCGUACGGAACG | 0.524
GUUCCGUUGGCAUAAUGGUAACGCGUCUCCCUCCUAAGGAGAAGACUGCGGGUUCGAGACCCGUACGGAACG | 0.8
GUUCCGUUGGCGUAAUGGUAACGCCUCUCCCUCCUAAGGAGAAGACUGCGGGUUCGAGUCCCGUUCGGAACG | 1.03

Variant | yeast fitness
GUUCCGUUGGCGUAAUGGUAACGCGUCUCCCUCCUAAGGAGAAGACUGAGGCUUCGAGUCCCGUACGGAACG | 0.527
GUUCCGUUGGCGUAAUGGUAACGCGUUUCCCUCCUAAGGAGAAGGCUGCGGGCUCGAGUCCCGUACGGAACG | 0.544
GGUCCGUUGGAGUAAUGGUAACGAGACUCCCUCCUAAGGAGAACACUGCGGGUUCGAGUCCCGUACGGAACG | ≤ 0.5
GUUGCGUUGGCGUAAUGGUAACGUGUCUCCCUCCUAAGGAGAAGCCUGCGGGUUCGAGUCCCGUACGGAACG | 0.6
GUUCCGUUGGCGUAAUGGUAAUGCGUCUCCCUCCUAAGGGGAUGAGUGGGGGUUCGAGUCCUGUACGGAACG | 0.531
GUUCCGUUGGCGUACAGGUAGCGCGACUCUCUCCUAAGGAGAAGACUGCGGGUUCGAGUCCCGUACGGAACG | ≤ 0.5
GUUCCGUUGGAGUAAUGGUAACGCGUCUCCCUCCUAAGGAGAAGACUGUGGGUUCGAGUCUCGUACGGAACG | ≤ 0.5
GUUCCGUUGGUGUAAUGGUAACGCGUCUCCCUCCUAAGGAGAAGACUGCGGGUACGACUCCCGUACGGAACG | ≤ 0.5
GUUCCGUUGGCCUAAUGGUAACGUGUCUCCCUCCUAAGGAGAAGACUGUGGGUUUGAGUCCCGUACGCAACG | ≤ 0.5
GUUCCGUUGGAGUAAUGGUAACGCGUUUCCCUCCUAAGGAGAACACUGCGGGUUCGAGUCCCGUACGGAACG | 0.572
GUUCCGUUGGCGUCAUGGUAACGCGUCUCUCUCCUAAGGAGAGGACUGCGGGUUCGAGUCCCGUACGGAACG | ≤ 0.5
GUUCCGUAGGCGUAAUGGUAACGCGUCUCCCUCCUAAGGAGAAGACUGCGGGUUCGAGUCACGUACGGAACG | 0.753
GUUCCGUUGGCGUAAUCGUCACGCGUCUCCCUCCUAAGGAGAAGACUGCGGGUUCGAGUCCCGUACGGAACG | 0.54
GUUCCGUUGGCGUAAUGAUAACGCGUCUACCUCCUAAGGAGAAGACUGUGGGUUCGAGUCCCGUACGGAACG | ≤ 0.5
GUUCCGUUGGCGUAAUGGUAACGCGUCUCCCACCUAAGGAGAAGACUGCGGGUUCGAGUCCCGGACGGAACG | 0.751
GUUCCGUUGGCGUAAUGGUAACGCGCCUCCCUCCUAAGGGGAAGACUGCGGGUUCGAGUCCCGUAUGGAACG | 0.563
GUUCGGUAGGCGUAGUGGUAACGCGUCUCCCUCCUAAGGACAAGACAGCGGGUUCGAGUCCCGUACGGAACG | ≤ 0.5
GUUCCGAUGGCGUAAUGGUAACGCGUCUCCCGGCUAAGGAGAAGACUGCGGGUUCGAGUCCCGUACGGAUCG | ≤ 0.5
